Measured values from ChEMBL document CHEMBL2321803, “Antitrypanosomal lead discovery: identification of a ligand-efficient inhibitor of Trypanosoma cruzi CYP51 and parasite growth” (J Med Chem, 2013).
Calls of active or inactive are those of the source. The calls are words filed in the database; no cut-off is given here.

How the values were obtained:
[1] = Selectivity index, ratio of EC50 for mouse NIH/3T3 cells to EC50 for Trypanosoma cruzi trypomastigote; type: toxicity, cell-based, NIH3T3; conditions: read-out: Ratio EC50
[2] = tested on: Trypanosoma cruzi; assay: Antitrypanosomal activity against Trypanosoma cruzi trypomastigote infected in mouse NIH/3T3 cells after 96 hrs by luciferase reporter gene assay; conditions: NIH/3T3, 96 h
[3] = tested on: NIH3T3; assay: Cytotoxicity against mouse NIH/3T3 cells; type: cell-based
Method in brief: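 Counterscreen on uninfected NIH 3T3 cells grown in DMEM with 10% FBS at 37 °C and 5% CO₂, run alongside the 96 h infection assay. EC50 is the mean of three independent experiments performed on different days.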

[4] = tested on: Trypanosoma cruzi; assay: Antitrypanosomal activity against Trypanosoma cruzi trypomastigote infected in mouse NIH/3T3 cells at 9.5 uM incubated for 3 days post infection by DAPI-staining based immunofluorescence assay; type: functional, organism-based; conditions: NIH3T3
Method in brief: (§1)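 NIH-3T3 cells on coverslips were infected 2 h with trypomastigotes (Tulahuen β-gal or Y luciferase), washed, then given drug for 3 days. Cells were fixed in 4% paraformaldehyde, permeabilised with Triton X-100 and stained with rabbit anti-T. cruzi (1:2000) plus Alexa 488 secondary and DAPI. Imaged at 60× oil, 50 fields per condition.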

[5] = tested on: Trypanosoma cruzi; assay: Antitrypanosomal activity against Trypanosoma cruzi Tulahuen infected in mouse NIH/3T3 cells after 48 to 72 hrs by beta-galactosidase reporter gene assay
[6] = tested on: Trypanosoma cruzi; assay: Antitrypanosomal activity against Trypanosoma cruzi Y infected in mouse NIH/3T3 cells after 48 to 72 hrs by luciferase reporter gene assay
[7] = target: Sterol 14-alpha demethylase (Trypanosoma cruzi (strain CL Brener), UniProt Q7Z1V1); assay: Binding affinity to Trypanosoma cruzi recombinant full length CYP51 by spectrophotometric analysis
Chain of Sterol 14-alpha demethylase (Q7Z1V1 whole entry): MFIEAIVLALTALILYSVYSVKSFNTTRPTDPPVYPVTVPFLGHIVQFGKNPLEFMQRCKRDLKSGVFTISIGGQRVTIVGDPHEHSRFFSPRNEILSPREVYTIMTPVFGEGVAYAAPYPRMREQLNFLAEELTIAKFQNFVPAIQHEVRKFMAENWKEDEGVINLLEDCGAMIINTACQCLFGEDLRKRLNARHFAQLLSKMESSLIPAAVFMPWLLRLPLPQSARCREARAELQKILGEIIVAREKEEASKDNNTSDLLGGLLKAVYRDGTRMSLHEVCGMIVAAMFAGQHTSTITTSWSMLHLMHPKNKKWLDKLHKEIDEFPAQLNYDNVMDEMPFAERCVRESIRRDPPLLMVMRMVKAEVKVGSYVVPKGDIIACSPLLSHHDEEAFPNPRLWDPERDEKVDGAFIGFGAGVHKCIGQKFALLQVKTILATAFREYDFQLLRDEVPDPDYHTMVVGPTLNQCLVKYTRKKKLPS
Method in brief: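 Purified full-length T. cruzi CYP51 (2 μM) was titrated with ligand at 0.5–10 μM, recording type 2 difference spectra at 350–450 nm, 25 °C. Apparent Kd came from ΔA425–390 versus free ligand, fitted to a rectangular hyperbola.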

[8] = Metabolic stability in mouse microsomes after 20 mins in presence of ketoconazole; type: ADME, Microsome
Method in brief: (§2)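 Liver microsomes (human, mouse or rat), with or without CYP inhibitor. Read-out is percent of compound metabolized at 20 min.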

[9] = Metabolic stability in rat microsomes after 20 mins in presence of ketoconazole; type: ADME, Microsome; method in brief: as §2
[10] = Metabolic stability in human microsomes after 20 mins in presence of ketoconazole; type: ADME, Microsome; method in brief: as §2
[11] = tested on: Plasma; assay: Plasma protein binding in mouse; type: ADME, cell-free
[12] = tested on: Plasma; assay: Plasma protein binding in human; type: ADME, cell-free
[13] = target: T1, hERG (KCNH2) (Homo sapiens, UniProt Q12809); assay: Inhibition of human ERG at 1 uM relative to control
T1 sequence (Q12809 whole entry): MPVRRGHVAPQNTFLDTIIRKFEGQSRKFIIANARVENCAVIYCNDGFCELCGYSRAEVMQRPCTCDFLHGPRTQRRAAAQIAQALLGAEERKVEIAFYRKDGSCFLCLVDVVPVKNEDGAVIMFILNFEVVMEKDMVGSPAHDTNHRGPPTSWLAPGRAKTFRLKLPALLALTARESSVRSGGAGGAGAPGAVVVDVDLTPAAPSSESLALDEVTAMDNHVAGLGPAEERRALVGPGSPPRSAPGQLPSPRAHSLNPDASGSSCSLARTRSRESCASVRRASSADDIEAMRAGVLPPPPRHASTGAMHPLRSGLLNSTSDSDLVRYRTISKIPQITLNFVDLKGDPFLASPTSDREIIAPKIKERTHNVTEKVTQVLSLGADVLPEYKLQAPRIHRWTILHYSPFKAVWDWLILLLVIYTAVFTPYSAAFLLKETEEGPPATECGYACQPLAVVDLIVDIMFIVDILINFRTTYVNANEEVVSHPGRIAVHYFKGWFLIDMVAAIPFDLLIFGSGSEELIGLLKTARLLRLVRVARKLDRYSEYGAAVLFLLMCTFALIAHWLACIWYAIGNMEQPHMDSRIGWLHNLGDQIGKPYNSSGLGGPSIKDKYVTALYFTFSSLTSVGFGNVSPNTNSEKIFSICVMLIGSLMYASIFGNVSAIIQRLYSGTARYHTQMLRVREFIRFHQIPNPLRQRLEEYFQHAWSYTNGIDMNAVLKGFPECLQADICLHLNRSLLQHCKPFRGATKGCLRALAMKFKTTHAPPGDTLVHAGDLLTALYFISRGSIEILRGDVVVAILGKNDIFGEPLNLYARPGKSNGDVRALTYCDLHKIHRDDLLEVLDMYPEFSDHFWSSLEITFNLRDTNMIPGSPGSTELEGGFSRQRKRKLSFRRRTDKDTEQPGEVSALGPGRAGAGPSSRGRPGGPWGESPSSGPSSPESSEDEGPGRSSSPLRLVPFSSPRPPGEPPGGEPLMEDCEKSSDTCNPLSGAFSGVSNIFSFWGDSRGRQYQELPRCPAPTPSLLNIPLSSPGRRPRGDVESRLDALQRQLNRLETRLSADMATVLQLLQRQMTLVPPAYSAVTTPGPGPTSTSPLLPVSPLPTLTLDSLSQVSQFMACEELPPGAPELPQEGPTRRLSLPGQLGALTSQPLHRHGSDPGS

[14] = target: T1, hERG (KCNH2); assay: Inhibition of human ERG at 10 uM relative to control
[15] = Metabolic stability in human microsomes after 20 mins; type: ADME, Microsome; conditions: read-out: Stability; method in brief: as §2
[16] = Metabolic stability in rat microsomes after 20 mins in presence of quinidine; type: ADME, Microsome; method in brief: as §2
[17] = tested on: Plasma; assay: Metabolic stability in mouse plasma after 1 to 4 hrs; type: ADME, cell-free
[18] = tested on: Plasma; assay: Metabolic stability in human plasma after 1 to 4 hrs; type: ADME, cell-free
[19] = tested on: Trypanosoma cruzi; assay: Antitrypanosomal activity against Trypanosoma cruzi trypomastigote infected in mouse NIH/3T3 cells at 0.4 uM incubated for 3 days post infection by DAPI-staining based immunofluorescence assay; type: functional, organism-based; conditions: NIH3T3; method in brief: as §1
[20] = tested on: Trypanosoma cruzi; assay: Antitrypanosomal activity against Trypanosoma cruzi Tulahuen […] after 24 hrs by beta-galactosidase reporter gene assay; type: functional, organism-based; conditions: LLC-MK2
[21] = tested on: Trypanosoma cruzi; assay: Antitrypanosomal activity against Trypanosoma cruzi Y infected in […] cells after 24 hrs by luciferase reporter gene assay; type: functional, organism-based
Method in brief: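 Y strain expressing firefly luciferase, trypomastigotes from LLC-MK2 cultures, infecting NIH/3T3 host cells (50 000 cells and 50 000 parasites per well). Drug added at infection (top 50 μM, DMSO <0.5%, duplicates) and washed out at 24, 48 or 72 h. D-luciferin at 150 μg/mL final added at 96 h, luminescence read 1 s. EC50 relative to 4 μM amphotericin B maximal inhibition.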

[22] = Metabolic stability in rat microsomes after 20 mins; type: ADME, Microsome; conditions: read-out: Stability; method in brief: as §2
[23] = tested on: Caco-2; assay: Permeability across human Caco2 cells; type: ADME, cell-based
[24] = Metabolic stability in mouse microsomes after 20 mins; type: ADME, Microsome; conditions: read-out: Stability; method in brief: as §2
[25] = Metabolic stability in mouse microsomes after 20 mins in presence of quinidine; type: ADME, Microsome; method in brief: as §2
[26] = Metabolic stability in human microsomes after 20 mins in presence of quinidine; type: ADME, Microsome; method in brief: as §2

| SMILES | selectivity ratio [1] | EC50 [2] | EC50 [3] | other results |
| --- | --- | --- | --- | --- |
| Clc1ccc(Oc2cccc(Cn3ccnc3)c2)cc1 | > 150 | 0.65 µM | > 100 µM | – |
| Cc1nnc(-c2cccc(Oc3cc(C)c(Cl)c(C)c3)c2)o1 | – | 14.1 µM | 46.1 µM | – |
| O=C(Nc1cccc(Cl)c1)Nc1ccccc1-n1ccnc1 | – | 0.461 µM | – | – |
| Cc1cc(Oc2cccc(Cn3cc4ccccc4n3)c2)cc(C)c1Cl | – | 9.8 µM | > 100 µM | – |
| Cc1cc(Oc2cccc(Cn3ncc4ccccc43)c2)cc(C)c1Cl | – | 13.4 µM | > 100 µM | – |
| Cc1nnc(Cc2cccc(Oc3cc(C)c(Cl)c(C)c3)c2)o1 | – | 3.4 µM | 6.2 µM | – |
| Clc1ccc(COc2cccc(Cn3ccnc3)c2)cc1 | 1810 | 0.042 µM | 76.2 µM | – |
| Cc1cc(OCCCCn2ccnc2)cc(C)c1Cl | – | 0.0051 µM | – | – |
| Cc1cc(Oc2cccc(Cn3ccc4ccccc43)c2)cc(C)c1Cl | – | 10.7 µM | > 100 µM | – |
| Cc1nnc(-c2cccc(Oc3cc(C)c(Cl)c(C)c3)c2)s1 | – | 12.3 µM | > 100 µM | – |
| Cc1cc(Oc2cccc(Cn3cccn3)c2)cc(C)c1Cl | – | 2.8 µM | > 100 µM | – |
| Cc1cc(Oc2cccc(CN3CCOCC3)c2)cc(C)c1Cl | – | 3.7 µM | > 100 µM | – |
| Cc1cc(Oc2cccc(Cn3cnnc3)c2)cc(C)c1Cl | – | 11.2 µM | > 100 µM | – |
| Clc1ccc(CCOc2cccc(Cn3ccnc3)c2)cc1 | 134 | 0.53 µM | 71.1 µM | – |
| Cc1cc(Oc2cccc(Cn3cnc4ccccc43)c2)cc(C)c1Cl | – | 3.7 µM | 40 µM | – |
| Cc1cc(Oc2cccc(Cn3ccnn3)c2)cc(C)c1Cl | – | 1.1 µM | 66.8 µM | – |
| Cc1nnc(Cc2cccc(Oc3cc(C)c(Cl)c(C)c3)c2)s1 | – | 2.2 µM | 3.8 µM | – |

| SMILES | selectivity ratio [1] | EC50 [2] | EC50 [3] | other results |
| --- | --- | --- | --- | --- |
| O=C(Cn1ccnc1[N+](=O)[O-])NCc1ccccc1 [BENZNIDAZOLE] | – | 1.9 µM | > 50 µM | Activity [4]: Active; Activity [5]: Active; Activity [6]: Active |
| Cc1cc([N+](=O)[O-])ccc1Nc1cccc(Cn2ccnc2)c1 | > 1000 | 0.072 µM | > 100 µM | – |
| Cc1ccccc1Oc1cccc(Cn2ccnc2)c1 | 112 | 0.711 µM | 79.3 µM | Kd [7]: 0.18 µM |
| COc1cccc(Nc2cccc(Cn3ccnc3)c2)c1 | > 500 | 0.167 µM | > 100 µM | Kd [7]: 0.21 µM |
| O=C(N[C@@H](Cn1ccnc1)c1ccccc1)c1ccc(-c2ccc(Cl)cc2)cc1 | – | – | – | Kd [7]: 0.07 µM |
| Cc1cccc(OCCCCCn2ccnc2)c1 | – | 0.443 µM | – | – |
| c1ccc(-c2cccc(Oc3cccc(Cn4ccnc4)c3)c2)cc1 | 121 | 0.282 µM | 34 µM | – |
| Cc1cc(Oc2cccc(Cn3ccnc3)c2)cc(C)c1Cl | 169 | 0.08 µM | 13.5 µM | Stability [8]: Stable; Stability [9]: Stable; Stability [10]: Stable; PPB [11]: > 99.8%; PPB [12]: > 99.8%; inhibition at 1 µM [13]: 19%; inhibition at 10 µM [14]: 94%; remaining at 20 min [15]: 39%; Stability [16]: Stable; Kd [7]: 0.067 µM; Stability [17]: 4%; Stability [18]: -9.7%; Activity [19]: Active; Activity [20]: Active; Activity [21]: Active; remaining at 20 min [22]: 36%; permeability [23]: 20.97 ×10⁻⁶ cm/s; remaining at 20 min [24]: 29%; Stability [25]: Stable; Stability [26]: Stable |
| Cc1cc(Oc2cccc(CN3CCN(C)CC3)c2)cc(C)c1Cl | – | 6.2 µM | 29.7 µM | – |
| Cc1cc(Oc2cccc(Cn3nccn3)c2)cc(C)c1Cl | – | 5.4 µM | > 100 µM | – |
| Cc1cc(OCCCCCCn2ccnc2)cc(C)c1Cl | – | 0.023 µM | – | – |
| Cc1cccc(Oc2cccc(Cn3ccnc3)c2)c1 | 238 | 0.33 µM | 78.7 µM | – |
| Cc1cc(Oc2cccc(Cn3cncn3)c2)cc(C)c1Cl | – | 1.1 µM | 75.9 µM | – |
| Cc1cc(OCCCCCn2ccnc2)cc(C)c1Cl | – | 0.0025 µM | – | – |
| Cc1cc(C)cc(Oc2cccc(Cn3ccnc3)c2)c1 | > 300 | 0.33 µM | > 100 µM | – |
| c1ccc(Oc2cccc(Cn3ccnc3)c2)cc1 | > 60 | 1.63 µM | > 100 µM | – |
